Assay results from ChEMBL document CHEMBL3259773, “Indirubin core structure of glycogen synthase kinase-3 inhibitors as novel chemotype for intervention with 5-lipoxygenase” (J Med Chem, 2014).
The source made the active and inactive calls. The calls are words filed in the database; no cut-off is given here.

How the values were obtained:
[1] = target: T1, Polyunsaturated fatty acid 5-lipoxygenase (Homo sapiens) (UniProt P09917); test: Inhibition of human recombinant 5-LO assessed as product formation at 3 uM by cell-free assay relative to control; values are per cent of control
T1 sequence (whole entry): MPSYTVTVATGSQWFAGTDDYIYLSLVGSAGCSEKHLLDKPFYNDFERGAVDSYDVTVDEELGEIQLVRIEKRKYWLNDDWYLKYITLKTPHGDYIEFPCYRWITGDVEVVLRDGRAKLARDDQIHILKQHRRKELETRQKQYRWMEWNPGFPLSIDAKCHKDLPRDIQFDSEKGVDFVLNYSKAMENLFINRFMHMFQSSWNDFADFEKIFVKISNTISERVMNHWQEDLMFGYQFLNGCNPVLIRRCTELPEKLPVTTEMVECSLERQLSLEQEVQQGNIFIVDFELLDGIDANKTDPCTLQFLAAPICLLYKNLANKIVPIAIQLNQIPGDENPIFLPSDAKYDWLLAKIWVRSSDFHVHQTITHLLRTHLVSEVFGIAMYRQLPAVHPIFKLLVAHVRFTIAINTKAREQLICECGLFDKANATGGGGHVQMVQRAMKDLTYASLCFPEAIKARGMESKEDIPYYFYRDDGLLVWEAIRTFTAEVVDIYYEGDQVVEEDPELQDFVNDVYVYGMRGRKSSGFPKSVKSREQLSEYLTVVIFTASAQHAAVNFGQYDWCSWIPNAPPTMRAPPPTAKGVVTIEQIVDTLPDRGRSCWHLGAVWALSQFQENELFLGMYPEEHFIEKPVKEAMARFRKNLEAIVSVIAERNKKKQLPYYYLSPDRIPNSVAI

[2] = target: T1, Polyunsaturated fatty acid 5-lipoxygenase (Homo sapiens); test: Inhibition of 5-LO in human neutrophils assessed as product formation at 3 uM by cell-intact assay relative to control in presence of 2.5 uM A23187 ionophore; values are per cent of control
[3] = target: T2, Prostaglandin G/H synthase 1 (Ovis aries) (UniProt P05979); test: Inhibition of ovine COX1 using arachidonic acid at 10 uM after 5 mins by HPLC analysis
T2 sequence (whole entry): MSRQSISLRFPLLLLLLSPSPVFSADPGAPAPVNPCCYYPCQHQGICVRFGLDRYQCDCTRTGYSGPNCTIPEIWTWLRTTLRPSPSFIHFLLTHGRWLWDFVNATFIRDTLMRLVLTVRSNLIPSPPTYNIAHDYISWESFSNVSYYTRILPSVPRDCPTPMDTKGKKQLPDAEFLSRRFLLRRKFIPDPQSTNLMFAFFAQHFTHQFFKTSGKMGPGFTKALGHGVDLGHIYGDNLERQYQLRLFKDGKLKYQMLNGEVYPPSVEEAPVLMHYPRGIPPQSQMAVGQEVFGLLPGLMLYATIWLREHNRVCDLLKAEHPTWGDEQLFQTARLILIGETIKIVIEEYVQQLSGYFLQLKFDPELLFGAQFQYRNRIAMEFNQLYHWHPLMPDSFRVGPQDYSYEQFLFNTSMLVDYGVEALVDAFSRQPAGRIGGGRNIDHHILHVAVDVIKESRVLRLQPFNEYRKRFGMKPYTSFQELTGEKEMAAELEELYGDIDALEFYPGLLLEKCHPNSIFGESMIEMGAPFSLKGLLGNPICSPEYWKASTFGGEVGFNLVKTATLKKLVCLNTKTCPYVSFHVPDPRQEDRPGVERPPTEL
How it was run: (§1)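 Enzyme (ovine COX-1) or A549 microsomal preparation (human mPGES-1) given compound or reference inhibitor 10 min before reaction start. Activity expressed as % of 0.1% DMSO vehicle control, read-outs 12-HHT (COX-1) and PGE2 (mPGES-1). Means ± SE, n = 3.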

[4] = target: T3, Polyunsaturated fatty acid 5-lipoxygenase (Homo sapiens, UniProt P09917); test: Inhibition of human recombinant 5-LO assessed as product formation by cell-free assay relative to control
T3 sequence (P09917 whole entry): T1 sequence (whole entry)
How it was run: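 Partially purified human recombinant 5-LO (ATP-agarose eluate, 0.5–2 μg) in PBS-EDTA with 1 mM ATP. Preincubated with vehicle or compound 10 min at 4 °C, prewarmed 30 s at 37 °C, then started with 2 mM CaCl2 and 20 μM AA. Products analysed by HPLC. Means ± SE, n = 3 or 4; IC50 by sigmoidal variable-slope fit.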

[5] = target: T3, Polyunsaturated fatty acid 5-lipoxygenase; test: Inhibition of 5-LO in human neutrophils assessed as product formation by cell-intact assay relative to control in presence of 2.5 uM A23187 ionophore
How it was run: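 Intact human neutrophils, 5 × 10^6 cells/mL, stimulated with 2.5 μM A23187. 5-LO products analysed by HPLC or UPLC–MS/MS and expressed relative to DMSO vehicle control. Means ± SE, n = 3 or 4; IC50 from sigmoidal variable-slope fit.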

[6] = target: T3, Polyunsaturated fatty acid 5-lipoxygenase; test: Inhibition of 5-LO in human neutrophils assessed as product formation by cell-intact assay relative to control in presence of 20 uM A23187/AA ionophore
How it was run: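 Intact human neutrophils, 5 × 10^6 cells/mL, stimulated with 2.5 μM A23187 plus 20 μM exogenous AA. 5-LO products quantified by HPLC or UPLC–MS/MS relative to vehicle control. IC50 from sigmoidal variable-slope fit, means ± SE, n = 3.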

SH-SY5Y = test: Anticancer activity against human SH-SY5Y cells assessed as reduction in cell viability; assay type: functional, cell-based
[7] = target: T1, Polyunsaturated fatty acid 5-lipoxygenase (Homo sapiens); test: Binding affinity to human recombinant 5-LO ATP-bindng site using ATP-agaarose column in S40 fraction of Escherichia coli
How it was run: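 E. coli S40 fraction (40,000 × g supernatant) bound to ATP-agarose for 10 min at 4 °C. Pellets washed 3× with PBS-1 mM EDTA, then exposed to vehicle (0.1% DMSO) or compound for 30 min at 4 °C. Eluates and pellet-bound 5-LO resolved by SDS-PAGE and Western blot. Representative of three experiments.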

[8] = target: T4, Prostaglandin E synthase (Homo sapiens) (UniProt O14684); test: Inhibition of human mPGES1 from human A549 cells assessed as PGE2 at 10 uM after 15 mins by HPLC; assay type: cell-based
T4 sequence (whole entry): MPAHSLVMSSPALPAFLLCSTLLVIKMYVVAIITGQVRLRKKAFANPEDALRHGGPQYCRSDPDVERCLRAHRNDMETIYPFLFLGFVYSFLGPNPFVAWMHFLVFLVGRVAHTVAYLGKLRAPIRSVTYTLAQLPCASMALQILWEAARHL
How it was run: as §1

[9] = Inhibition of pig brain GSK3 using YRRAAVPPSPSLSRHSSPHQSpEDEEE substrate by cell-free assay; parameters: species or system Sus scrofa

| residual activity [1] [%] | residual activity [2] [%] | SMILES | also measured |
| --- | --- | --- | --- |
| 72.8 | 99.1 | COC(=O)c1ccc2c(c1)C(=N\O)/C(=C1/C(=O)Nc3c(Br)cccc31)N2 | – |
| 85.4 | 110 | O=C1Nc2c(Br)cccc2/C1=C1/Nc2ccccc2C1=O | – |
| 76.2 | 64.7 | O=C1Nc2cc(Br)ccc2/C1=C1/Nc2ccccc2/C1=N\OCCN1CCNCC1 | – |
| 79.2 | 112 | CC(=O)O/N=C1/C(=C2/C(=O)Nc3c(Br)cccc32)Nc2ccccc21 | – |
| 71.5 | 87 | CN(CCO/N=C1/C(=C2/C(=O)Nc3cc(Br)ccc32)Nc2ccccc21)CC(O)CO (configuration not stated) | – |
| – | – | COc1ccc2c(c1)c(CC(=O)O)c(C)n2C(=O)c1ccc(Cl)cc1 | inhibition [3]: Active |
| 88.3 | 81.5 | O=C1Nc2cc(Br)ccc2/C1=C1/Nc2ccccc2/C1=N\OCCO | – |
| 82.9 | 120 | CO/N=C1/C(=C2/C(=O)Nc3c(Br)cccc32)Nc2ccccc21 | – |
| 68.9 | 43 | O=C1Nc2c(Br)cccc2/C1=C1/Nc2ccccc2/C1=N\O | IC50 [4]: 5.8 µM; IC50 [5]: 1.7 µM; IC50 [6]: 3.6 µM; EC50 (SH-SY5Y): 8 µM |
| 43.9 | 111 | O=Nc1c(-c2c(O)[nH]c3ccccc23)[nH]c2cc(Br)ccc12 | – |
| 97.7 | 122 | CN1C(=O)/C(=C2\Nc3ccccc3\C2=N/O)c2cccc(Br)c21 | Activity [7]: inactive |
| – | 37.9 | CC(c1cc2ccccc2s1)N(O)C(N)=O (configuration not stated) | – |
| 65.8 | 67.4 | O=C1Nc2c(Cl)cccc2/C1=C1/Nc2ccccc2/C1=N\O | IC50 [4]: 4.9 µM; IC50 [5]: 4.9 µM; IC50 [6]: 3.1 µM |
| 89.3 | 119 | O=C1Nc2cc(Br)ccc2/C1=C1/Nc2ccccc2/C1=N\OCCN1CCN(CCO)CC1 | – |
| 62.3 | 51.1 | O=C1Nc2ccc(Br)cc2/C1=C1/Nc2ccccc2/C1=N\O [INDIRUBIN 2] | IC50 [4]: 5.6 µM; IC50 [5]: 2.6 µM; IC50 [6]: 3.3 µM |
| 58.1 | 50.4 | O=C1Nc2c(F)cccc2/C1=C1/Nc2ccccc2/C1=N\O | IC50 [4]: 3.7 µM; IC50 [5]: 5 µM; IC50 [6]: 3.3 µM |
| 68 | 92.6 | O=C1Nc2c(cccc2C(F)(F)F)/C1=C1/Nc2ccccc2/C1=N\O | – |
| 77.1 | 123 | O=C1Nc2c(Br)cccc2/C1=C1/Nc2cc(C(=O)O)ccc2/C1=N\O | – |
| – | – | CC(C)c1ccc2c(c1)c(SC(C)(C)C)c(CC(C)(C)C(=O)O)n2Cc1ccc(Cl)cc1 | inhibition [8]: Active |
| 80 | 105 | O=C1Nc2c(Br)cccc2/C1=C1/Nc2cc(C(=O)O)ccc2C1=O | – |
| 82.1 | 91.1 | CN1CCN(CCO/N=C2/C(=C3/C(=O)Nc4cc(Br)ccc43)Nc3ccccc32)CC1 | – |
| 80 | 95.1 | O=C1Nc2c(Br)cccc2/C1=C1/Nc2ccc(/C=N/O)cc2C1=O | – |
| 58 | 77.7 | O=C1Nc2cc(Br)ccc2/C1=C1/Nc2ccccc2/C1=N\OCC(O)CO (configuration not stated) | – |
| 60.3 | 62.7 | O=C1Nc2cc(Br)ccc2/C1=C1/Nc2ccccc2/C1=N\OCCN1CCOCC1 | – |
| 75.1 | 127 | O=C1Nc2cc(Br)ccc2/C1=C1/Nc2ccccc2/C1=N\OCCN1CCCC1 | – |

| SMILES | residual activity [1] [%] | residual activity [2] [%] | also measured |
| --- | --- | --- | --- |
| O=Nc1c(-c2c(O)[nH]c3ccccc23)[nH]c2ccccc12 [INDIRUBIN-3-MONOXIME] | 78.4 | 92.2 | IC50 [4]: 15 µM; IC50 [5]: 11.1 µM; IC50 [6]: 8.2 µM; IC50 [9]: 0.022 µM |
